# From ChEMBL document CHEMBL1132657, “CoMFA study of novel phenyl ring-substituted 3alpha-(diphenylmethoxy)tropane analogues at the dopamine transporter” (J Med Chem, 1999)
# Molecular target: T1, Sodium-dependent dopamine transporter (Rattus norvegicus, UniProt P23977)
# Test: Inhibition of [3H]dopamine uptake in rat caudate putamen tissue.
# Assay type: functional, tissue-based
# Procedure, shortened: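 Rat caudate putamen chopped into 225 µm slices, in oxygenated Krebs-HEPES at 37 °C. Stopped with ice-cold buffer and filtered; accumulated label extracted in methanol/HCl and counted by scintillation. Specific uptake; IC50 by linear regression on the linear portion of the concentration–response curve.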
# T1 sequence (P23977 whole entry): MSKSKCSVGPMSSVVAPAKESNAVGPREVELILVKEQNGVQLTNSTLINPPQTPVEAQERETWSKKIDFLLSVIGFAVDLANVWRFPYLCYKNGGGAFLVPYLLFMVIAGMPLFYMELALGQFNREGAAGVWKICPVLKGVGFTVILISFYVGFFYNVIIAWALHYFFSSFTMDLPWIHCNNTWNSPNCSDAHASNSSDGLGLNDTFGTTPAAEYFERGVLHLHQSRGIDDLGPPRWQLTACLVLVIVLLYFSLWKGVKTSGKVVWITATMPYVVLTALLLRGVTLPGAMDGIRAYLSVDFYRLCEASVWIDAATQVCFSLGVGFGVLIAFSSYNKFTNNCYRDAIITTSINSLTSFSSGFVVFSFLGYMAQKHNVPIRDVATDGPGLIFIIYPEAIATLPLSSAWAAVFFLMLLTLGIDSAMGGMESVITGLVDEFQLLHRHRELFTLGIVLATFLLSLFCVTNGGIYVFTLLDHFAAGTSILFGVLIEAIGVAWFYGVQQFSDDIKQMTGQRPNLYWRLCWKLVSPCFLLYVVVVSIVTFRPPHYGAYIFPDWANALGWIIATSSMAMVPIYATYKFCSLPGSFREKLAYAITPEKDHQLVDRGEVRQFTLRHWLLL
row,Structure (SMILES),IC50 [nM]
1,CN1[C@@H]2CC[C@H]1C[C@@H](OC(c1ccc(F)cc1)c1ccc(Br)cc1)C2 (stereo not given in full),27.2
2,CN1[C@@H]2CC[C@H]1C[C@@H](OC(c1ccccc1)c1cccc(Br)c1)C2 (stereo not given in full),104
3,CN1[C@@H]2CC[C@H]1C[C@@H](OC(c1ccc(F)cc1)c1cccc(C(F)(F)F)c1)C2 (stereo not given in full),182
4,CN1[C@@H]2CC[C@H]1C[C@@H](OC(c1ccccc1)c1cccc([N+](=O)[O-])c1)C2 (stereo not given in full),795
5,Cc1cccc(C(O[C@H]2C[C@H]3CC[C@@H](C2)N3C)c2ccc(F)cc2)c1 (stereo not given in full),108
6,CN1[C@@H]2CC[C@H]1C[C@@H](OC(c1ccc(F)cc1)c1cccc(Cl)c1)C2 (stereo not given in full),123
7,Cc1cccc(C(O[C@H]2C[C@H]3CC[C@@H](C2)N3C)c2ccccc2)c1 (stereo not given in full),226
8,CN1[C@@H]2CC[C@H]1C[C@@H](OC(c1ccc(F)cc1)c1cccc(Br)c1)C2 (stereo not given in full),179
9,CN1[C@@H]2CC[C@H]1C[C@@H](OC(c1ccc(F)cc1)c1cccc(F)c1)C2 (stereo not given in full),139
10,CN1[C@@H]2CC[C@H]1C[C@@H](OC(c1ccccc1)c1ccc(F)c(F)c1)C2 (stereo not given in full),181
11,CN1[C@@H]2CC[C@H]1C[C@@H](OC(c1ccccc1)c1ccccc1Cl)C2 (stereo not given in full),977

# Molecular target: T1, Sodium-dependent dopamine transporter
# Test: Displacement of [3H]WIN-35428 binding to the dopamine transporter in rat caudate putamen tissue.
# Assay type: tissue-based
row,Structure (SMILES),Ki [nM]
1,CN1[C@@H]2CC[C@H]1C[C@@H](OC(c1ccc(F)cc1)c1ccc(Br)cc1)C2 (stereo not given in full),15.2
2,CN1[C@@H]2CC[C@H]1C[C@@H](OC(c1ccccc1)c1cccc(Br)c1)C2 (stereo not given in full),27
3,CN1[C@@H]2CC[C@H]1C[C@@H](OC(c1ccc(F)cc1)c1cccc(C(F)(F)F)c1)C2 (stereo not given in full),88.1
4,CN1[C@@H]2CC[C@H]1C[C@@H](OC(c1ccccc1)c1cccc([N+](=O)[O-])c1)C2 (stereo not given in full),187
5,Cc1cccc(C(O[C@H]2C[C@H]3CC[C@@H](C2)N3C)c2ccc(F)cc2)c1 (stereo not given in full),30.9
6,CN1[C@@H]2CC[C@H]1C[C@@H](OC(c1ccc(F)cc1)c1cccc(Cl)c1)C2 (stereo not given in full),23.4
7,Cc1cccc(C(O[C@H]2C[C@H]3CC[C@@H](C2)N3C)c2ccccc2)c1 (stereo not given in full),78
8,CN1[C@@H]2CC[C@H]1C[C@@H](OC(c1ccc(F)cc1)c1cccc(Br)c1)C2 (stereo not given in full),38.2
9,CN1[C@@H]2CC[C@H]1C[C@@H](OC(c1ccccc1)c1ccc(F)c(F)c1)C2 (stereo not given in full),27.9
